Experimental findings from ChEMBL document CHEMBL1152782, “Rational modification of a candidate cancer drug for use against Chagas disease” (J Med Chem, 2009) are described below.

Broadly, the EC50 is the concentration needed to bring the measured effect to its halfway point. A higher EC50 goes with weaker potency. By IC50 is commonly meant the midpoint of a concentration-inhibition curve. The Cmax is the maximum level reached in the sampled fluid or tissue.

The test system of data set [1] is Trypanosoma cruzi. Description: Antitrypanosomal activity against Trypanosoma cruzi Tulahuen amastigotes expressing beta-galactosidase in mouse 3T3 fibroblast after 7 days by […]. It is filed as functional, organism-based. As to conditions: 168 h. A general note: Resazurin is reduced to fluorescent resorufin, in cell work by metabolically active cells.

The nature of data set [2]: Inhibition of rat recombinant protein farnesyltransferase expressed in Sf9 cells by [3H]-scintillation proximity assay. In general terms: Scintillation proximity formats need no separation of bound from free tracer.
Data set [3] is described as follows: Ratio of IC50 for rat recombinant protein farnesyltransferase to EC50 for Trypanosoma cruzi Tulahuen expressing beta-galactosidase.
Another data set addresses Cytochrome P450 3A4 (Homo sapiens, UniProt P08684). Description: Inhibition of human recombinant CYP3A4. In kind it is ADME.
Data set [4] has as its target Sterol 14-alpha demethylase (Trypanosoma cruzi (strain CL Brener)) (UniProt Q7Z1V1). Description: Inhibition of Trypanosoma cruzi recombinant sterol 14-alpha-demethylase assessed as drug/enzyme molar ratio required to produce 50 percent decrease in turnover number.
In data set [5] the target is T1, Lanosterol 14-alpha demethylase (Homo sapiens, UniProt Q16850).
T1 sequence (Q16850 whole entry): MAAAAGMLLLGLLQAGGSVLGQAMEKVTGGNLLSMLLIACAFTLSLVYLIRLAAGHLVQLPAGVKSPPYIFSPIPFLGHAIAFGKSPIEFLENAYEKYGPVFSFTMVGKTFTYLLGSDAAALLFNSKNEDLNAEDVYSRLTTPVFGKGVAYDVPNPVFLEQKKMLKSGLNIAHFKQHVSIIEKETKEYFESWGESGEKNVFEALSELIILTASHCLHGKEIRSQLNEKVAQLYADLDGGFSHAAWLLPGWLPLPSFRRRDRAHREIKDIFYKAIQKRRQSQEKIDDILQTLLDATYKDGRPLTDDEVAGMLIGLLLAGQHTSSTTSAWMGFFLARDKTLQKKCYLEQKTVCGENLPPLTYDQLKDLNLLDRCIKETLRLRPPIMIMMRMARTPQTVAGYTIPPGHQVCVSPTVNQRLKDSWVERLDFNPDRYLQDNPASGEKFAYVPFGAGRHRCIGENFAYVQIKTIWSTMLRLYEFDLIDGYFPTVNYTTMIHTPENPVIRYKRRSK
Description: Inhibition of human sterol 14-alpha-demethylase assessed as drug/enzyme molar ratio required to produce 50 percent decrease in turnover number.

Data set [6] in a line: Elimination half life in BALB/c mouse at 50 mg/kg, po. In kind it is ADME, organism-based. On the set-up: dose 50 mg/kg, route oral. The settings on record: in vivo, read-out: beta t1/2 (converted). A digest of the protocol: (§1)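 Single oral gavage dose of 50 mg/kg, suspended at 10 mg/ml in 20% (w/v) hydroxypropyl beta-cyclodextrin, to uninfected female BALB/c mice (7–8 weeks, ~20 g); timed tail blood, plasma extracted with acetonitrile using an internal standard, quantified by reversed-phase LC-MS (electrospray ion trap); three mice averaged.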

The nature of data set [7]: Cmax in BALB/c mouse at 50 mg/kg, po. In kind it is ADME, organism-based. More on the design: dose 50 mg/kg, route oral. The settings on record: in vivo. A digest of the protocol: as §1
The test system of another data set is Mus musculus. Description: Toxicity in BALB/c mouse at 50 mg/kg, po administered twice a day. As to conditions: in vivo. In kind it is organism-based. On the set-up: dose 50 mg/kg, route oral. A digest of the protocol: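 Infected female BALB/c mice given oral gavage in 20% hydroxypropyl beta-cyclodextrin, 100 mg/kg twice daily days 8–13 then 50 mg/kg twice daily days 14–27; monitored for weight loss and adverse effects.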

The subject of data set [8] is Trypanosoma cruzi. Description: Antitrypanosomal activity against Trypanosoma cruzi Tulahuen trypomastigotes infected in BALB/c mouse assessed as suppression of parasitemia in blood culture at 100 mg/kg, po twice a day after 7 days of infection for 8 to 13 days and 50 mg/kg, po for 14 to 27 days measured after 100 days by microscopy. It is filed as functional, organism-based. A digest of the protocol:
(§2)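 Female BALB/c mice (7–8 weeks) infected subcutaneously with 5×10^3 Tulahuen trypomastigotes; oral gavage from day 8, groups of 5–6, for 20 days. Benznidazole 100 mg/kg once daily days 8–27; test agents 100 mg/kg twice daily days 8–13 then 50 mg/kg twice daily days 14–27; vehicle 20% hydroxypropyl beta-cyclodextrin twice daily. Parasitemia counted in 5 μL tail blood over 50 high-powered fields.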

The test system of data set [9] is Trypanosoma cruzi. The data set can be described thus: Antitrypanosomal activity against Trypanosoma cruzi Tulahuen trypomastigotes infected in BALB/c mouse assessed as suppression of parasitemia at 100 mg/kg, po twice a day after 7 days of infection for 8 to 13 days and 50 mg/kg, po for 14 to 27 days measured weekly for 8 weeks by microscopy. In kind it is functional, organism-based. A digest of the protocol: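 Female BALB/c mice, 7–8 weeks old, infected s.c. with 5×10^3 Tulahuen trypomastigotes; parasitemic by day 7. From day 8, groups of 5–6 were gavaged 100 mg/kg twice daily (days 8–13), then 50 mg/kg twice daily (days 14–27), in 20% w/v hydroxypropyl-β-cyclodextrin. Parasitemia read in 5 μL tail blood over 50 high-power fields. Day-103 cardiac blood cultured at 28 °C, checked weekly for 8 weeks.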

Data set [10] concerns Trypanosoma cruzi. Description: Antitrypanosomal activity against Trypanosoma cruzi Tulahuen trypomastigotes infected in BALB/c mouse assessed as suppression of parasitemia at 100 mg/kg, po after 7 days of infection for 8 to 27 days measured weekly for 8 weeks by microscopy. In kind it is functional, organism-based. On the set-up: dose 100 mg/kg. A digest of the protocol: as §2

Data set [11] in a line: Terminal half life in po dosed human administered twice a day. It is filed as ADME, organism-based. As to conditions: in vivo, read-out: beta t1/2 (converted).

Active and inactive are the calls of the source. The calls are words filed in the database; no cut-off is given here. Bounds are passed on as bounds.

Sequence of Cytochrome P450 3A4 (P08684 whole entry): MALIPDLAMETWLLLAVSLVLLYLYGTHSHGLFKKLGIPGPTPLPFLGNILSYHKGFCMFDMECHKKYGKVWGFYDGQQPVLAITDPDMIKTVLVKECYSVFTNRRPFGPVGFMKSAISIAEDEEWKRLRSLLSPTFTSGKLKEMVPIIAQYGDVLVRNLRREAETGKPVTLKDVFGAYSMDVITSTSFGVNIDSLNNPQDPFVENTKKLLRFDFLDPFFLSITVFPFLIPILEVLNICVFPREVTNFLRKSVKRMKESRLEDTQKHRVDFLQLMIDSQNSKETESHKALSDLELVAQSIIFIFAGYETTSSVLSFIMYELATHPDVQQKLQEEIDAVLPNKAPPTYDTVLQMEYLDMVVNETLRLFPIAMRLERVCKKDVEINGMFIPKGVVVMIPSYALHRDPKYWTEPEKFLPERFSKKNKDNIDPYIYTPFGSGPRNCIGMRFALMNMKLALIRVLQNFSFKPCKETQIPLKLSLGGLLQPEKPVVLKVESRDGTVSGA
Sequence of Sterol 14-alpha demethylase (Trypanosoma cruzi (strain CL Brener)) (Q7Z1V1 whole entry, looked up): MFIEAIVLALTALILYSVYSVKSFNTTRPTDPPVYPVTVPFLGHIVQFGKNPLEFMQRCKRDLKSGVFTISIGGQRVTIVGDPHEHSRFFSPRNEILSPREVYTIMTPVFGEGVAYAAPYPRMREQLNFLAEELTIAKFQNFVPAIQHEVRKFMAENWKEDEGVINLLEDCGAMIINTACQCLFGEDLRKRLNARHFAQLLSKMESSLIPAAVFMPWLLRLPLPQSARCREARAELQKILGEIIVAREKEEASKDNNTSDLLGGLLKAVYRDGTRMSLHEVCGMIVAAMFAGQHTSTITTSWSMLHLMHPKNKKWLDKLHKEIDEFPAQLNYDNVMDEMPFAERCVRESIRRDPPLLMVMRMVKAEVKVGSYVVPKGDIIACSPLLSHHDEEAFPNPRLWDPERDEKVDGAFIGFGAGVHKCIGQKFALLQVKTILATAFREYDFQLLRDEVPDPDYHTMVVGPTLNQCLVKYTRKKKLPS

Take `CC[C@@H]([C@H](C)O)n1ncn(-c2ccc(N3CCN(c4ccc(OC[C@@H]5CO[C@@](Cn6cncn6)(c6ccc(F)cc6F)C5)cc4)CC3)cc2)c1=O` [POSACONAZOLE]: a half-maximal response with Trypanosoma cruzi [1] (EC50) required 0.3 nM.
In turn, `Cc1cc([C@@](N)(c2ccc3c(c2)c(-c2cccc(Cl)c2)cc(=O)n3C)c2cncn2C)ccc1Cl` (racemic) had an EC50 with Trypanosoma cruzi [1] of 23 nM. In addition, in data set [2], the IC50 stood at 13 nM. In addition, in data set [3], the Ratio IC50/EC50 amounted to 0.6.
In the data set with Trypanosoma cruzi [1], `Cc1c(Cl)cccc1-c1cc(=O)n(C)c2ccc([C@](N)(c3ccc(Cl)cc3)c3cncn3C)cc12` (racemic) gave an EC50 of 21 nM. In addition, the IC50 at Cytochrome P450 3A4 came out at 1300 nM; in data set [2], 294 nM. For the same compound, the Activity was 0.65 in data set [4] and > 100 in data set [5]. Further, in data set [3], the Ratio IC50/EC50 was 14.
For `CO[C@](c1ccc(Cl)cc1)(c1ccc2c(c1)c(-c1cccc(Cl)c1C)cc(=O)n2C)c1cncn1C` (racemic), the EC50 with Trypanosoma cruzi [1] was 0.6 nM. The IC50 on Cytochrome P450 3A4 was 870 nM; in [2], > 5000 nM. The half-life in [6] was 4 h. In addition, the Activity in data set [4] is 0.62; in data set [5] it was 48; in the data set with Mus musculus it was “Non-toxic”. The compound also displayed a Cmax in [7] of 5 µM. For the same compound, the result in the data set with Trypanosoma cruzi [8], with Trypanosoma cruzi [9] and in the data set with Trypanosoma cruzi [10] was Active. Further, the Ratio IC50/EC50 in data set [3] is > 8300.
In turn, `Cc1ccccc1-c1cc(=O)n(C)c2ccc([C@](N)(c3ccc(Cl)cc3)c3cncn3C)cc12` (racemic) came in with an EC50 with Trypanosoma cruzi [1] of 23 nM. Also, the IC50 came to 1350 nM at Cytochrome P450 3A4 and 300 nM in data set [2]. The Ratio IC50/EC50 in [3] came to 13.
For the compound `Cn1cncc1[C@](N)(c1ccc(Cl)cc1)c1ccc2c(c1)c(-c1cccc(Cl)c1)cc(=O)n2C` [(S)-TIPIFARNIB], the Activity is 0.74 in [4] and > 100 in data set [5].
Regarding `Cn1cncc1[C@@](N)(c1ccc(Cl)cc1)c1ccc2c(c1)c(-c1cccc(Cl)c1)cc(=O)n2C` [TIPIFARNIB], in the data set with Trypanosoma cruzi [1], the EC50 came out at 4 nM. Moreover, in data set [11], the half-life is 16 h. Besides, the Activity is 0.48 in data set [4] and > 100 in data set [5]. Further, the IC50 in data set [2] amounted to 0.7 nM. For the same compound, the outcome in the data set with Trypanosoma cruzi [9] was inactive.
`Cn1cncc1[C@@](N)(c1ccc2ccccc2c1)c1ccc2c(c1)c(-c1cccc(Cl)c1)cc(=O)n2C` returned an EC50 in the data set with Trypanosoma cruzi [1] of 45 nM. For the same compound, the IC50 in data set [2] was 17 nM. In addition, in data set [3], the Ratio IC50/EC50 is 0.4.
As to `Cn1cncc1[C@@](N)(c1ccc(Cl)cc1)c1ccc2c(c1)c(-c1cccc3ccccc13)cc(=O)n2C` (racemic), the EC50 with Trypanosoma cruzi [1] is 22 nM. Also, the values for the Activity in [4] and in data set [5] were 0.85 and > 100, respectively. The IC50 in data set [2] came out at 485 nM.
`Cn1cncc1[C@@](N)(c1ccc(Cl)cc1)c1ccc2c(c1)c(-c1ccccc1)cc(=O)n2C` had an EC50 in the data set with Trypanosoma cruzi [1] of 12 nM. Also, the IC50 in [2] was 4 nM. In addition, the Ratio IC50/EC50 in data set [3] was 0.3.
The compound `CC(=O)N1CCN(c2ccc(OCC3COC(Cn4ccnc4)(c4ccc(Cl)cc4Cl)O3)cc2)CC1` (configuration not stated) [KETOCONAZOLE] showed an EC50 in the data set on Trypanosoma cruzi [1] of 0.3 nM. Besides, the figures for the Activity in data set [4] and in data set [5] were 0.75 and 2.3, respectively.
